Molecules are shown by their SMILES. In brackets after ≈: the same amount, converted by molar mass. A value given as a limit tells only on which side of the number the result lay.

For the first assay, the system named is SW-620. In words: Cytotoxicity against human SW620 cells after 72 hrs by MTT assay. Format: functional, cell-based. To be noted: SW-620, 72 h. The gist of the method:
(§1)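 Cells harvested from 70–80% confluent cultures by trypsin/EDTA and seeded at 5000 cells/well in DMEM for 24 h. Compounds were dissolved in DMSO and diluted in medium to 0.5–20, with final DMSO below 1%. After 72 h at CO2, MTT was added for 3 h at 37 °C. Medium was replaced with DMSO and OD read at 540 nm. IC50 ± SD, three independent experiments.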
By IC50 is commonly meant the concentration at which inhibition is half-maximal. A lower IC50 goes with inhibition by little substance. With `C=C(C)[C@@H]1CC[C@]2(C(=O)O)CC[C@]3(C)[C@H](CC[C@@H]4[C@@]5(C)Cc6c([nH]c7ccc(Cl)cc67)C(C)(C)[C@@H]5CC[C@]43C)[C@@H]12`, 2.7 µg/mL (≈ 4.8 µM) corresponded to half-maximal inhibition (IC50).

Consider `C=C(C)[C@@H]1CC[C@]2(C(=O)O)CC[C@]3(C)[C@H](CC[C@@H]4[C@@]5(C)Cc6c([nH]c7ccc(OC)cc67)C(C)(C)[C@@H]5CC[C@]43C)[C@@H]12`, for which inhibition was half-maximal at 8.4 µg/mL (≈ 15.1 µM) (IC50).

For the compound `CC(C)[C@@H]1CC[C@]2(C(=O)O)CC[C@]3(C)[C@H](CC[C@@H]4[C@@]5(C)Cc6c(oc7ccccc67)C(C)(C)[C@@H]5CC[C@]43C)[C@@H]12`, the half-inhibitory concentration (IC50) was greater than 20 µg/mL.

Compound `C=C(C)[C@@H]1CC[C@]2(C(=O)O)CC[C@]3(C)[C@H](CC[C@@H]4[C@@]5(C)Cc6c(n(C)c7ccccc67)C(C)(C)[C@@H]5CC[C@]43C)[C@@H]12` returned a concentration for half-maximal inhibition (IC50) greater than 20 µg/mL.

The next assay has as its system K562. In words: Cytotoxicity against human K-562 cells after 72 hrs by MTT assay. Particulars: K562, 72 h. The class given is functional, cell-based.
Compound `C=C(C)[C@@H]1CC[C@]2(C(=O)O)CC[C@]3(C)[C@H](CC[C@@H]4[C@@]5(C)Cc6c([nH]c7ccc(Cl)cc67)C(C)(C)[C@@H]5CC[C@]43C)[C@@H]12` had a half-maximal inhibitory concentration (IC50) of 9.61 µg/mL (≈ 17.1 µM).

For `C=C(C)[C@@H]1CC[C@]2(C(=O)O)CC[C@]3(C)[C@H](CC[C@@H]4[C@@]5(C)Cc6c([nH]c7ccc(OC)cc67)C(C)(C)[C@@H]5CC[C@]43C)[C@@H]12`, the half-inhibitory concentration (IC50) is greater than 20 µg/mL.

In turn, `CC(C)[C@@H]1CC[C@]2(C(=O)O)CC[C@]3(C)[C@H](CC[C@@H]4[C@@]5(C)Cc6c(oc7ccccc67)C(C)(C)[C@@H]5CC[C@]43C)[C@@H]12` yielded an IC50 of 15.3 µg/mL (≈ 28.8 µM).

`C=C(C)[C@@H]1CC[C@]2(C(=O)O)CC[C@]3(C)[C@H](CC[C@@H]4[C@@]5(C)Cc6c(n(C)c7ccccc67)C(C)(C)[C@@H]5CC[C@]43C)[C@@H]12` showed an IC50 of 7.73 µg/mL (≈ 14.3 µM).

The test system of another assay is MIA PaCa-2. In words: Selectivity index, ratio of IC50 for mouse NIH3T3 cells to IC50 for human MIA PaCa2 cells. Format: functional.
Conditions: not given
For `C=C(C)[C@@H]1CC[C@]2(C(=O)O)CC[C@]3(C)[C@H](CC[C@@H]4[C@@]5(C)Cc6c([nH]c7ccc(Cl)cc67)C(C)(C)[C@@H]5CC[C@]43C)[C@@H]12`, the “Ratio IC50” value was 2.

The next assay concerns PA-1. In words: Cytotoxicity against human PA-1 cells after 72 hrs by MTT assay. To be noted: PA-1, 72 h. The class given is functional, cell-based. The gist of the method:
as §1
(Tetrazolium assays rely on reduction of a dye to a coloured formazan, in cell work by metabolically active cells.)
`C=C(C)[C@@H]1CC[C@]2(C(=O)O)CC[C@]3(C)[C@H](CC[C@@H]4[C@@]5(C)Cc6c([nH]c7ccc(Cl)cc67)C(C)(C)[C@@H]5CC[C@]43C)[C@@H]12` showed an IC50 of 2.5 µg/mL (≈ 4.45 µM).

With `C=C(C)[C@@H]1CC[C@]2(C(=O)O)CC[C@]3(C)[C@H](CC[C@@H]4[C@@]5(C)Cc6c([nH]c7ccc(OC)cc67)C(C)(C)[C@@H]5CC[C@]43C)[C@@H]12`, half-maximal inhibition (IC50) required 5.8 µg/mL (≈ 10.4 µM).

In turn, `CC(C)[C@@H]1CC[C@]2(C(=O)O)CC[C@]3(C)[C@H](CC[C@@H]4[C@@]5(C)Cc6c(oc7ccccc67)C(C)(C)[C@@H]5CC[C@]43C)[C@@H]12` displayed an IC50 greater than 20 µg/mL.

`C=C(C)[C@@H]1CC[C@]2(C(=O)O)CC[C@]3(C)[C@H](CC[C@@H]4[C@@]5(C)Cc6c(n(C)c7ccccc67)C(C)(C)[C@@H]5CC[C@]43C)[C@@H]12`: the 50% inhibitory concentration (IC50) is greater than 20 µg/mL.

The next assay relates to DU-145. In words: Cytotoxicity against human DU145 cells after 72 hrs by MTT assay. Format: functional, cell-based. Particulars: DU-145, 72 h. The gist of the method:
as §1
Consider `C=C(C)[C@@H]1CC[C@]2(C(=O)O)CC[C@]3(C)[C@H](CC[C@@H]4[C@@]5(C)Cc6c([nH]c7ccc(Cl)cc67)C(C)(C)[C@@H]5CC[C@]43C)[C@@H]12`, for which the IC50 amounted to 4.9 µg/mL (≈ 8.72 µM).

With `C=C(C)[C@@H]1CC[C@]2(C(=O)O)CC[C@]3(C)[C@H](CC[C@@H]4[C@@]5(C)Cc6c([nH]c7ccc(OC)cc67)C(C)(C)[C@@H]5CC[C@]43C)[C@@H]12`, half-maximal inhibition (IC50) required 5.75 µg/mL (≈ 10.3 µM).

Take `CC(C)[C@@H]1CC[C@]2(C(=O)O)CC[C@]3(C)[C@H](CC[C@@H]4[C@@]5(C)Cc6c(oc7ccccc67)C(C)(C)[C@@H]5CC[C@]43C)[C@@H]12`: the half-inhibitory concentration (IC50) is greater than 20 µg/mL.

`C=C(C)[C@@H]1CC[C@]2(C(=O)O)CC[C@]3(C)[C@H](CC[C@@H]4[C@@]5(C)Cc6c(n(C)c7ccccc67)C(C)(C)[C@@H]5CC[C@]43C)[C@@H]12` yielded a half-inhibitory concentration (IC50) of 20 µg/mL (≈ 36.9 µM).

The next assay deals with A549. In words: Cytotoxicity against human A549 cells after 72 hrs by MTT assay. To be noted: A549, 72 h. The class given is functional, cell-based. The gist of the method:
as §1
`C=C(C)[C@@H]1CC[C@]2(C(=O)O)CC[C@]3(C)[C@H](CC[C@@H]4[C@@]5(C)Cc6c([nH]c7ccc(Cl)cc67)C(C)(C)[C@@H]5CC[C@]43C)[C@@H]12` yielded an IC50 of 7.14 µg/mL (≈ 12.7 µM).

The compound `C=C(C)[C@@H]1CC[C@]2(C(=O)O)CC[C@]3(C)[C@H](CC[C@@H]4[C@@]5(C)Cc6c([nH]c7ccc(OC)cc67)C(C)(C)[C@@H]5CC[C@]43C)[C@@H]12` displayed an IC50 of 8.2 µg/mL (≈ 14.7 µM).

`CC(C)[C@@H]1CC[C@]2(C(=O)O)CC[C@]3(C)[C@H](CC[C@@H]4[C@@]5(C)Cc6c(oc7ccccc67)C(C)(C)[C@@H]5CC[C@]43C)[C@@H]12` came in with a 50% inhibitory concentration (IC50) of 7.1 µg/mL (≈ 13.4 µM).

In the case of `C=C(C)[C@@H]1CC[C@]2(C(=O)O)CC[C@]3(C)[C@H](CC[C@@H]4[C@@]5(C)Cc6c(n(C)c7ccccc67)C(C)(C)[C@@H]5CC[C@]43C)[C@@H]12`, half-maximal inhibition (IC50) was put at 6.9 µg/mL (≈ 12.7 µM).

A further assay concerns MIA PaCa-2. In words: Cytotoxicity against human MIA PaCa2 cells after 72 hrs by MTT assay. The class given is functional, cell-based. To be noted: MIA PaCa-2, 72 h. An outline of the steps: as §1
Regarding `C=C(C)[C@@H]1CC[C@]2(C(=O)O)CC[C@]3(C)[C@H](CC[C@@H]4[C@@]5(C)Cc6c([nH]c7ccc(Cl)cc67)C(C)(C)[C@@H]5CC[C@]43C)[C@@H]12`, the half-maximal inhibitory concentration (IC50) came out at 2.44 µg/mL (≈ 4.34 µM).

`C=C(C)[C@@H]1CC[C@]2(C(=O)O)CC[C@]3(C)[C@H](CC[C@@H]4[C@@]5(C)Cc6c([nH]c7ccc(OC)cc67)C(C)(C)[C@@H]5CC[C@]43C)[C@@H]12` showed an IC50 of 6.4 µg/mL (≈ 11.5 µM).

The compound `CC(C)[C@@H]1CC[C@]2(C(=O)O)CC[C@]3(C)[C@H](CC[C@@H]4[C@@]5(C)Cc6c(oc7ccccc67)C(C)(C)[C@@H]5CC[C@]43C)[C@@H]12` returned a half-maximal inhibitory concentration (IC50) of 8.8 µg/mL (≈ 16.6 µM).

The compound `C=C(C)[C@@H]1CC[C@]2(C(=O)O)CC[C@]3(C)[C@H](CC[C@@H]4[C@@]5(C)Cc6c(n(C)c7ccccc67)C(C)(C)[C@@H]5CC[C@]43C)[C@@H]12` displayed a half-maximal inhibitory concentration (IC50) of 5.34 µg/mL (≈ 9.86 µM).

For a further assay, the system named is HBL-100. In words: Cytotoxicity against human HBL100 cells after 72 hrs by MTT assay. The class given is functional, cell-based. Particulars: HBL-100, 72 h. An outline of the steps:
as §1
Consider `C=C(C)[C@@H]1CC[C@]2(C(=O)O)CC[C@]3(C)[C@H](CC[C@@H]4[C@@]5(C)Cc6c([nH]c7ccc(Cl)cc67)C(C)(C)[C@@H]5CC[C@]43C)[C@@H]12`, for which the 50% inhibitory concentration (IC50) was found to be 11.8 µg/mL (≈ 20.9 µM).

Compound `C=C(C)[C@@H]1CC[C@]2(C(=O)O)CC[C@]3(C)[C@H](CC[C@@H]4[C@@]5(C)Cc6c([nH]c7ccc(OC)cc67)C(C)(C)[C@@H]5CC[C@]43C)[C@@H]12` registered a half-maximal inhibitory concentration (IC50) of 12.8 µg/mL (≈ 22.9 µM).

`CC(C)[C@@H]1CC[C@]2(C(=O)O)CC[C@]3(C)[C@H](CC[C@@H]4[C@@]5(C)Cc6c(oc7ccccc67)C(C)(C)[C@@H]5CC[C@]43C)[C@@H]12` registered a concentration for half-maximal inhibition (IC50) greater than 20 µg/mL.

`C=C(C)[C@@H]1CC[C@]2(C(=O)O)CC[C@]3(C)[C@H](CC[C@@H]4[C@@]5(C)Cc6c(n(C)c7ccccc67)C(C)(C)[C@@H]5CC[C@]43C)[C@@H]12`: the IC50 was 19.5 µg/mL (≈ 36 µM).

The next assay relates to NIH3T3. In words: Cytotoxicity against mouse NIH3T3 cells after 72 hrs by MTT assay. Format: cell-based. To be noted: NIH3T3, 72 h. The gist of the method: as §1
In turn, `C=C(C)[C@@H]1CC[C@]2(C(=O)O)CC[C@]3(C)[C@H](CC[C@@H]4[C@@]5(C)Cc6c([nH]c7ccc(Cl)cc67)C(C)(C)[C@@H]5CC[C@]43C)[C@@H]12` had an IC50 of 4.6 µg/mL (≈ 8.18 µM).

The compound `C=C(C)[C@@H]1CC[C@]2(C(=O)O)CC[C@]3(C)[C@H](CC[C@@H]4[C@@]5(C)Cc6c([nH]c7ccc(OC)cc67)C(C)(C)[C@@H]5CC[C@]43C)[C@@H]12` showed a half-inhibitory concentration (IC50) of 7.5 µg/mL (≈ 13.4 µM).

`CC(C)[C@@H]1CC[C@]2(C(=O)O)CC[C@]3(C)[C@H](CC[C@@H]4[C@@]5(C)Cc6c(oc7ccccc67)C(C)(C)[C@@H]5CC[C@]43C)[C@@H]12` yielded a half-maximal inhibitory concentration (IC50) of 20 µg/mL (≈ 37.7 µM).

Regarding `C=C(C)[C@@H]1CC[C@]2(C(=O)O)CC[C@]3(C)[C@H](CC[C@@H]4[C@@]5(C)Cc6c(n(C)c7ccccc67)C(C)(C)[C@@H]5CC[C@]43C)[C@@H]12`, it took 15.1 µg/mL (≈ 27.9 µM) to reach half-maximal inhibition (IC50).

These data come from ChEMBL document CHEMBL1144169, “Synthesis and cytotoxic activity of heterocyclic ring-substituted betulinic acid derivatives” (Bioorg Med Chem Lett, 2008).
